A short description of series [1]: Biodistribution in CD1 mouse thymus assessed per gram of wet tissue at 400 to 600 kBq, iv after 120 mins post-injection by gamma counting. The format is ADME, organism-based. As to conditions: in vivo, 2 h. In outline:
(§1)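 Female CD-1 mice (~8-12 weeks, 20-28 g), habituated ≥48 h and fasted 24 h with water available. The [18F] tracer (>150 GBq/μmol at end of synthesis) was given in 200 μL saline into the tail vein of conscious animals. At each time point, n=4-5, mice were anaesthetised, blood and urine sampled, then killed by cervical dislocation. Organs were weighed and γ-counted, and values calculated as % ID/g wet tissue.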

The nature of series [2]: Biodistribution in CD1 mouse adrenal gland assessed per gram of wet tissue at 400 to 600 kBq, iv after 60 mins post-injection by gamma counting in presence of 1 mg/kg, ip sigma 1/sigma 2 receptor antagonist haloperidol treated before compound addition. Format: organism-based. More on the design: dose 1 mg/kg, route intravenous. As to conditions: in vivo, 1 h. In outline: (§2)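 Blocking arm in fasted female CD-1 mice (n=5). […] Animals were killed at 60 min post-injection, and organs were weighed and γ-counted as % ID/g wet tissue. Percent change was taken against the 60 min control group, with two-tailed unpaired Student's t test.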

Series [3] has as its system Stomach. In words: Biodistribution in CD1 mouse stomach assessed per gram of wet tissue at 400 to 600 kBq, iv after 30 mins post-injection by gamma counting. Format: ADME, organism-based. As to conditions: in vivo, 0.5 h. In outline: as §1
The nature of series [4]: Drug uptake in CD1 mouse thymus at 400 to 600 kBq, iv after 120 mins post-injection by gamma counting relative to initial uptake. The format is ADME, organism-based. Particulars: in vivo, 2 h. In outline:
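Organ % ID/g was measured by γ-counting after tail-vein injection of 400-600 kBq [18F] tracer in saline to fasted female CD-1 mice (n=4-5 per time). The 120 min pi value is expressed relative to the initial (5 min pi) uptake.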

Series [5] relates to Intestine. In words: Biodistribution in CD1 mouse intestine assessed per gram of wet tissue at 400 to 600 kBq, iv after 60 mins post-injection by gamma counting. Format: ADME, organism-based. Particulars: in vivo, 1 h. In outline:
(§3)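 Female CD-1 mice (~8-12 weeks, 20-28 g) were fasted 24 h with free water. Conscious mice got 400-600 kBq [¹⁸F] tracer in saline by tail vein. At 5, 30, 60 or 120 min (n=4-5 per time) they were anesthetized, blood and urine sampled, then killed by cervical dislocation. Organs were weighed and γ-counted, giving % ID/g wet tissue.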

Series [6] in a line: N-octanol-phosphate buffer distribution coefficient, log D in three buffered solution by shake flask method. The format is physicochemical. In outline: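 [18F]-labelled tracer partitioned between n-octanol and Sorensen's phosphate buffer (50 mM, pH 7.2), Dulbecco's PBS (pH 7.2) or TRIS-HCl (30 mM, pH 7.2). Conventional shake-flask method, multiple distribution in duplicates, n = 50 in total.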

The subject of series [7] is Kidney. Put plainly: Biodistribution in CD1 mouse kidney assessed per gram of wet tissue at 400 to 600 kBq, iv after 60 mins post-injection by gamma counting in presence of 1 mg/kg, ip sigma 1/sigma 2 receptor antagonist haloperidol treated before compound addition. Format: organism-based. Further details: dose 1 mg/kg, route intravenous. Particulars: in vivo, 1 h. In outline:
as §2

The test system of series [8] is Kidney. In words: Biodistribution in CD1 mouse kidney assessed per gram of wet tissue at 400 to 600 kBq, iv after 5 mins post-injection by gamma counting. The format is ADME, organism-based. As to conditions: in vivo. In outline:
as §3

For series [9], the system named is Spleen. Put plainly: Biodistribution in CD1 mouse spleen assessed per gram of wet tissue at 400 to 600 kBq, iv after 30 mins post-injection by gamma counting. The format is ADME, organism-based. Particulars: in vivo, 0.5 h. In outline: as §1
The nature of series [10]: Metabolic stability in CD1 mouse urine assessed as formation of hydrophilic and lipophilioc radiometabolite at 200 to 300 MBq, iv after 45 mins post-injection by radio-HPLC and radio-TLC. Format: ADME, organism-based. As to conditions: in vivo, 0.75 h.
Series [11] relates to Liver. Put plainly: Metabolic stability in CD1 mouse liver homogenate assessed as formation of 3-(3-Fluoropropyl)-3H-spiro[[2]benzofuran-1,4'-piperidine], 4-((3-(3-fluoropropyl)-3H-spiro[isobenzofuran-1,4'-piperidine]-1'-yl)methyl)phenol and 1-(1'-benzyl-3H-spiro[isobenzofuran-1,4'-piperidine]-3-yl)-3-fluoropropan-2-ol at 200 to 300 MBq, iv after 45 mins postinjection by radio-HPLC and radio-TLC. As to conditions: in vivo, 0.75 h. The format is ADME, organism-based. In outline:
(§4)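 Mice received 200-300 MBq [18F] tracer in 200 μL 0.9% saline via the tail vein, and samples were taken at 45 and 60 min (n=2 per time). Plasma was obtained by centrifugation (2000g, 4 °C, 10 min); brain and liver were homogenised in ice-cold 50 mM TRIS-HCl pH 7.4. Samples were precipitated with ice-cold MeCN and centrifuged (4000g, 4 °C, 15 min), and supernatants were analysed by gradient radio-HPLC and radio-TLC, with HPLC fractions γ-counted.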

The test system of series [12] is Brain. Put plainly: Biodistribution in CD1 mouse brain assessed per gram of wet tissue at 400 to 600 kBq, iv after 60 mins post-injection by gamma counting. The format is ADME, organism-based. Particulars: in vivo, 1 h. In outline:
as §3

Series [13] is described as follows: Biodistribution in CD1 mouse urine assessed per gram of wet bladder at 400 to 600 kBq, iv after 60 mins post-injection by gamma counting in presence of 1 mg/kg, ip sigma 1/sigma 2 receptor antagonist haloperidol treated before compound addition. The format is organism-based. More on the design: route intravenous. Particulars: in vivo, 1 h. In outline:
(§5)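 They were killed at 60 min pi, and organs were weighed and γ-counted as % ID/g wet tissue. Comparison with controls used Student's t test (independent, two-tailed).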

For series [14], the system named is Intestine. In words: Biodistribution in CD1 mouse intestine assessed per gram of wet tissue at 400 to 600 kBq, iv after 5 mins post-injection by gamma counting. The format is ADME, organism-based. Particulars: in vivo. In outline: as §3
Series [15] is described as follows: Ratio of drug level in cerebellum to plasma in CD1 mouse at 400 to 600 kBq, iv after 30 mins post-injection. The format is ADME, organism-based. In outline:
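Female CD-1 mice (~8-12 weeks, 20-28 g), fasted 24 h with free water; 400-600 kBq tracer in 200 μL saline by tail vein into conscious animals. Killed at set times pi (n=4-5 per time); blood and organs weighed, γ-counted, expressed as % ID/g wet tissue; ratio from cerebellum and plasma uptake.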

Series [16] relates to Spleen. In words: Biodistribution in CD1 mouse spleen assessed per gram of wet tissue at 400 to 600 kBq, iv after 60 mins post-injection by gamma counting in presence of 1 mg/kg, ip sigma 1/sigma 2 receptor antagonist haloperidol treated before compound addition. Further details: route intravenous. Particulars: in vivo, 1 h. The format is organism-based. In outline: as §5

The nature of series [17]: Biodistribution in CD1 mouse thymus assessed per gram of wet tissue at 400 to 600 kBq, iv after 60 mins post-injection by gamma counting in presence of 1 mg/kg, ip sigma 1/sigma 2 receptor antagonist haloperidol treated before compound addition. The format is organism-based. More on the design: route intravenous. Particulars: in vivo, 1 h. In outline:
as §5

Series [18] in a line: Biodistribution in CD1 mouse adrenal gland assessed per gram of wet tissue at 400 to 600 kBq, iv after 5 mins post-injection by gamma counting. Format: ADME, organism-based. As to conditions: in vivo. In outline:
as §3

Series [19] deals with Heart. Put plainly: Biodistribution in CD1 mouse heart assessed per gram of wet tissue at 400 to 600 kBq, iv after 120 mins post-injection by gamma counting. The format is ADME, organism-based. Particulars: in vivo, 2 h. In outline:
as §3

Series [20] is described as follows: Metabolic stability in CD1 mouse plasma at 200 to 300 MBq, iv after 60 mins post-injection by supelcosil C18 HPLC and TLC-radiochromatography. The format is ADME, organism-based. As to conditions: read-out: Stability. In outline: as §4
Series [21] relates to Muscle tissue. In words: Biodistribution in CD1 mouse muscle assessed per gram of wet tissue at 400 to 600 kBq, iv after 5 mins post-injection by gamma counting. As to conditions: in vivo. The format is ADME, organism-based. In outline: as §1
Series [22] deals with Lung. Put plainly: Biodistribution in CD1 mouse lung assessed per gram of wet tissue at 400 to 600 kBq, iv after 60 mins post-injection by gamma counting in presence of 1 mg/kg, ip sigma 1/sigma 2 receptor antagonist haloperidol treated before compound addition. Format: organism-based. More on the design: route intravenous. Particulars: in vivo, 1 h. In outline:
as §5

Turning to `[18F]CCCC1OC2(CCN(Cc3ccccc3)CC2)c2ccccc21` (configuration not stated), the Drug uptake in series [1] is given as 2.86 %ID; in series [2], 5.72 %ID; in series [3] it was 5.13 %ID; in [4] it was above 70%; in [5], 6.59 %ID; in series [7], 3.42 %ID. Further, the Drug uptake in series [8] is reported as 12.1 %ID; in series [9], 5.86 %ID; in series [12] it was 2.27 %ID; in series [13], 22.5 %ID; in [14], 4.35 %ID; in [16] it was 1.89 %ID. Also, the Drug uptake in [17] was found to be 2.36 %ID; in [18], 10.6 %ID; in [19] it was 1.52 %ID; in series [21] it was 2.18 %ID; in series [22], 2.11 %ID. In addition, the logD (usually lipophilicity at a set pH, counting ionised and neutral species) in series [6] amounted to 3.03. Further, the figures for the Activity in series [10] and in [11] were 98% and 45%, respectively. Further, the Kp (in general, the ratio of the level in a tissue or fluid to that in plasma or blood) at 0.5 h in series [15] amounted to 3.86. In addition, the remaining at 1 h in series [20] was above 85%.

Values taken from ChEMBL document CHEMBL1154191, “Evaluation of spirocyclic 3-(3-fluoropropyl)-2-benzofurans as sigma1 receptor ligands for neuroimaging with positron emission tomography” (J Med Chem, 2009).
